Experimental data gathered from unrelated publications.
Protocols differ between the studies behind these lines.
Target: LIM domain kinase 2 (LIMK2, Homo sapiens, UniProt P53671)

O=c1nc(-c2ccccn2)sc2ccccc12 — remaining binding (binding; competition with immobilised ligand; 1 µM): 100%
Nc1ncc2c(n1)-c1c([nH]c3ccc(C#CC4CC4)cc13)CCCC2 — remaining binding (binding; competition with immobilised ligand; 1 µM): 91%
COc1cnc(Nc2cccc(S(N)(=O)=O)c2)nc1N1CCN(c2ccccc2)CC1 — remaining binding (binding; competition with immobilised ligand; 1 µM): 96%
N[C@H]1CCN(c2nccc(-c3cnn4ncccc34)n2)C1 — remaining binding (binding; 1 µM): 100%
CN(C)C(=O)Cn1cc(-c2nc(C3(c4ccc(-c5cnc(N)nc5)cc4)CC3)no2)cn1 — remaining binding (cell-free assay; competition with immobilised ligand; 1 µM): 85%
C[C@@H](c1ccc(-n2cnc3c(N)ncnc32)cc1)N1CCc2nn(C)c(Cc3ccccc3)c2C1=O — remaining binding (binding; competition with immobilised ligand; 0.1 µM): 25%
C[C@@H]1CCN(c2nccc(-c3cnn4ncccc34)n2)C1 — remaining binding (binding; 1 µM): 87%
O=C(Nc1c[nH]nc1C(=O)NC1CCNCC1)c1cc(F)cc(F)c1 — remaining binding (binding; competition with immobilised ligand; 1 µM): 97%
c1cncc(-c2cccc(Nc3nccc(NC4CCCCC4)n3)c2)c1 — remaining binding (binding; competition with immobilised ligand; 10 µM): 45%
CC1CCCN1c1nccc(-c2cnn3ncccc23)n1 (stereo not shown) — remaining binding (binding; 1 µM): 96%
O=C(Nc1ccc(Oc2ccc(F)cc2)cc1)N1CCc2ncccc2[C@H]1c1ccc(F)cc1 — remaining binding (cell-free assay; competition with immobilised ligand; 1 µM): 93%
O=C(NCCCN1CCOCC1)c1ccc(Nc2ncc(Cl)c(-c3ccc(Cl)s3)n2)cc1 — remaining binding (binding; competition with immobilised ligand; 1 µM): 83%
CN(c1nccc(-c2cnn3ncccc23)n1)C1CC1 — remaining binding (binding; 1 µM): 100%
O=C(c1ccc(Nc2ncc(Cl)c(-c3cc4ccccc4s3)n2)cc1)N1CCC(N2CCCC2)CC1 — remaining binding (binding; competition with immobilised ligand; 1 µM): 30%
O=S(=O)(NC1CCC(c2cc(F)ccc2F)(S(=O)(=O)c2ccc(Cl)cc2)CC1)C(F)(F)F (stereo not shown) — remaining binding (cell-free assay; competition with immobilised ligand; 1 µM): 87%
CN(C)c1nccc(-c2cnc3ncccn23)n1 — remaining binding (binding; 1 µM): 91%
CC1=C(C#N)[C@@H](c2ccc3[nH]nc(C)c3c2)C(C#N)=C(c2ccc(Cl)cc2)N1 — remaining binding (cell-free assay; competition with immobilised ligand; 1 µM): 91.1%
O=C(c1ccc(Nc2ncc(Cl)c(-c3ccc(Cl)s3)n2)cc1)N1CCC(N2CCCC2)CC1 — remaining binding (binding; competition with immobilised ligand; 1 µM): 38%
O=C1NC(c2ccccn2)Sc2ccccc21 (stereo not shown) — remaining binding (cell-free assay; competition with immobilised ligand; 1 µM): 92%
F[C@@H]1CCN(c2nccc(-c3cnn4ncccc34)n2)C1 — remaining binding (binding; 1 µM): 85%
CC(=O)N1CCC(c2ccc(C(=O)NC3=NCCN3)cc2C(F)(F)F)CC1 — remaining binding (cell-free assay; competition with immobilised ligand; 1 µM): 98%
CN(C)c1nccc(-c2cnn3ncccc23)n1 — remaining binding (binding; 1 µM): 97%
